Hep lipid drop – inhibitors of hepatocyte lipid droplet formation, primary screen, imaging, high-throughput imaging, BODIPY stain | hit rate 0.4% among 240,000 | inhibition, % at 6.5 µM | AML12 mouse hepatocytes, oleate lipid droplets;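 active means lipid droplet intensity inhibited by at least 50%, with more than 500 cells counted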
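Technique: fluorescence imaging, 20x objective, two fields per well / Assay system: AML12 hepatocytes (mouse) / Measure: % inhibition of lipid droplet signal / Doses: 6.5 µM single-point dosing / Incubation: overnight exposure / Reagent: 100 µM oleic acid challenge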
HSP90 refold inh – HSP90 inhibitors, primary screen, cell lysate, luminescence; hit rate 0.91% among 290,000; Heat shock protein HSP 90 (rabbit reticulocyte lysate; luciferase refolding); AID 1789, 2009; inhibition, % at 5.6 µM; Rabbit reticulocyte lysate, luciferase refolding luminescence, 3 h;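 active means inhibition above the screen-wide mean plus 3 SD, computed separately per campaign, cut at about 16% in these data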;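 further: inhibitors lower the luminescence because luciferase stays unfolded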
HCV NS3 hel inh – inhibitors of HCV NS3 helicase, primary screen, biochemical, Cy5 molecular beacon fluorescence. hit rate 0.56% among 290,000. NS3 helicase DNA unwinding. AID 1800, 2009. inhibition, % at 10.9 µM;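 active means inhibition above the mean of all tested compounds plus 3 SD, set per campaign, cut at about 35% in these data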
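Control set: DMSO versus 110 µM thioflavine S; Material: NS3 helicase fragment of HCV; Measured by: Cy5 fluorescence at 0 and 60 min, beacon hairpin quenching; Read-out basis: percent inhibition from t60/t0 fluorescence ratio; Times: reaction time 60 min, 25 °C; Repeats: single replicate; Compound dosing: single dose, 10.9 µM nominal final, DMSO 0.8% final.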
HSF-1 act – HSF-1 activators, primary screen, NIH3T3-HGL cells, MG132 stress, luminescence, single point. AID 504408, 2011. hit rate 1.7% among 300,000. NIH3T3-HGL HSF-1 luciferase reporter, 8 h; 100% = twice DMSO control signal. activation, % at 9 µM;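 active means mean replicate activation of at least 50% with a set share of replicates each reaching 50%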
HSF1 inh – HSF1 inhibitors in luciferase reporter cells, primary screen, cell-based, NIH3T3, luminescence; activity change, negative = inhibition, % at 7.5 µM (by protocol); NIH3T3-HGL HSE-luciferase, MG132-induced, luminescence 8 h; stronger effect = lower value; hit rate 0.77% among 300,000;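 active means more than half of replicate wells show activity change below -50%, luminescence cut by over half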;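 further: luciferase reports HSF-1 transcriptional activity via heat shock element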
HSP90 confirm – HSP90 inhibitors, confirmation, cell lysate, luminescence | shares compounds with HSP90 refold inh | rabbit reticulocyte lysate, luciferase refolding luminescence, 3 h | inhibition, % at 5.9 µM | hit rate 64% among 2,300 | AID 1846, 2009; in the data active means inhibition above about 18%
luciferase ctr – firefly luciferase inhibitors, HSP90 counter-screen, confirmation, artefact control for HSP90 inhibitor project, biochemical, luminescence, triplicate; inhibition, % at 5.9 µM; purified native firefly luciferase; shares compounds with HSP90 refold inh; AID 1847, 2009; hit rate 48% among 2,300;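 active means inhibition above the mean inhibition of all tested sample wells plus 3 SD, cut at about 10% in these data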
Target sequence (P08659 whole entry, looked up): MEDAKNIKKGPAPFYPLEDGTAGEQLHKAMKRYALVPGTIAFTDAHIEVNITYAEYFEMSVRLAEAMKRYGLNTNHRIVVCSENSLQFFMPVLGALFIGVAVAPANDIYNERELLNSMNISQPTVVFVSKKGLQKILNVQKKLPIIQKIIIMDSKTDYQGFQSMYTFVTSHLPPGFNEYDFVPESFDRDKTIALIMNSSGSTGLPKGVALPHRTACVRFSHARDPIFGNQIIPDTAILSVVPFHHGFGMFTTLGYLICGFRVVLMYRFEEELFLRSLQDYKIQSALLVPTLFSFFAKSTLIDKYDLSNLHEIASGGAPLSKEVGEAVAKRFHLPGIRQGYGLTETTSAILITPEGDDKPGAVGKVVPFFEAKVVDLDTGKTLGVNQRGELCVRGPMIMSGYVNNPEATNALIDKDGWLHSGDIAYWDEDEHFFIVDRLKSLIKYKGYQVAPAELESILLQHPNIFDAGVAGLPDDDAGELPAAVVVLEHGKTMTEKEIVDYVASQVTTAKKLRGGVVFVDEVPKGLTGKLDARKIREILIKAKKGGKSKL
Hits are given with their value; 0 = inactive; - = not tested or not shown. An excerpt weighted towards active compounds, which were near 3.8% of everything screened.

SMILES | Hep lipid drop | HSP90 refold inh | HCV NS3 hel inh | HSF-1 act | HSF1 inh | HSP90 confirm | luciferase ctr
Cc1ccc(S(=O)(=O)NNC(=O)c2sccc2-n2cccc2)cc1 | - | 0 | 0 | 0 | 0 | - | -
Cn1c(C2CCCN2C(=O)OC(C)(C)C)n[nH]c1=S (centres undefined) | - | 34.2 | 0 | 0 | 0 | 0 | 0
N#Cc1c(NC(=O)c2nc3ncccn3n2)sc2c1CCCCC2 | 0 | 65 | 0 | - | - | 78 | 28
COC(=O)c1ccc(OC(=O)CCN2c3ccccc3Sc3ccccc32)cc1 | 0 | 0 | 0 | 0 | 0 | - | -
CCNC(=S)Nc1ccc(OCc2nc3ccccc3s2)cc1 | 0 | 0 | 0 | 0 | 0 | - | -
C/C(=N\NC(=O)c1cc2ccccc2cc1O)c1cccs1 | 0 | 22 | 0 | 0 | 0 | 34 | 38
COc1ccc(C)cc1S(=O)(=O)N1CCCC(C(=O)N2CCN(c3ccccc3)CC2)C1 (centres undefined) | 0 | 22.5 | 0 | 0 | 0 | 0 | 0
COc1ccc(C(=O)NCCn2ccc3ccccc32)cc1 | 0 | 60 | 0 | 0 | 0 | 22 | 0
Cc1cccc(Nc2nc(-c3ccc4c(c3)OCCO4)cs2)c1 | 0 | 47 | 0 | 0 | -54 | 0 | 0
COC(=O)C1=C(C)N(CCCC(=O)O)C(=O)NC1c1ccccc1OS(=O)(=O)c1ccc([N+](=O)[O-])cc1 (centres undefined) | - | - | - | 0 | 0 | - | -
O=C(c1cc(-c2ccccc2Cl)on1)N1CCCC1 | 0 | 51 | 0 | 0 | 0 | 55 | 49
C=CCSc1nnc(-c2ccccc2N=Cc2c(C)[nH]n(-c3ccccc3)c2=O)c(=O)[nH]1 | 0 | 22 | 0 | 0 | 0 | 0 | 0
COc1ccc(C(=O)Nn2c(SCC(=O)NCc3ccccc3)nc3ccccc3c2=O)cc1 | 0 | 68 | 0 | 0 | -61 | 50 | 49
Cc1ccc(N(C)C(=O)c2cc(S(=O)(=O)N3CCCC3)cn2C)cc1 | 0 | 0 | 0 | 0 | 0 | - | -
Cc1cc2ccccc2n1CCNC(=O)c1ccccc1 | - | 40 | 0 | 0 | 0 | 51 | 0
O=C1CCCCC1Sc1nnc(-c2ccc3c(c2)OCO3)o1 (centres undefined) | 0 | 75 | 0 | 0 | 0 | 93 | 79
COc1ccccc1CNCc1cc(OC)c(OC)cc1OC | 0 | 0 | 0 | 0 | 0 | - | -
Cc1ccc(NC2=Nc3ccccc3CS2)cc1 | - | 26 | 0 | 0 | 0 | 48 | 43
COc1ccc(N2CCN(c3cc(C)c4ccc(O)cc4n3)CC2)cc1 | 0 | 0 | 0 | 0 | 0 | - | -
Cc1ccc(CC(C(=O)O)C(C)C(=O)Nc2ccc(F)cc2)cc1 (centres undefined) | 0 | 0 | 0 | 0 | 0 | - | -
O=C(NCc1ccccc1)N1CCNCC1 | 0 | 0 | 0 | 0 | 0 | - | -
CC1(C)Cc2ccccc2C2=NNC(=O)C2=N1 | 0 | 17 | 0 | 0 | 0 | 34 | 0
CN1C(C(=O)NCc2ccco2)=CC(c2ccc(F)cc2)=NS1(=O)=O | 0 | 56 | 0 | 0 | 0 | 0 | 0
Nc1n[nH]c(CO)n1 | 0 | 0 | 0 | 0 | 0 | - | -
O=C(Nc1ccc2c(c1)OCO2)NC1(C(F)(F)F)Oc2ccccc2O1 | - | 0 | 0 | 0 | 0 | - | -
O=C(NCCn1cc(SCC(=O)N2CCOCC2)c2ccccc21)c1ccccc1 | 0 | 0 | 0 | 0 | 0 | - | -

Screening results: PubChem, several laboratories
